Data reported in ChEMBL document CHEMBL1132233, “6-Anilinouracil-based inhibitors of Bacillus subtilis DNA polymerase III: antipolymerase and antimicrobial structure-activity relationships based on substitution at uracil N3” (J Med Chem, 1999).
≈ marks a conversion by molar mass, not a printed value.

How the values were obtained:
[1] = tested on: Bacillus subtilis; experiment: Minimum inhibitory concentration against Bacillus subtilis; type: functional
Procedure, shortened: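 Test organism was penicillin-sensitive B. subtilis strain BD54. A log-phase culture was diluted to 10^4 cells/mL in Luria broth. Inhibitors in DMSO were added at 0–100 µM, with final DMSO at 1%. Cultures were incubated 24 h at 37 °C and growth was scored by eye. MIC is the lowest concentration with no apparent growth, averaged over three independent experiments.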

[2] = molecular target: DNA polymerase III (Bacillus subtilis); experiment: Compound was tested for inhibitory activity against DNA polymerase III of Bacillus subtilis
[3] = Compound was tested for inhibitory activity against DNA pol III of Bacillus subtilis
Procedure, shortened: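 Homogeneous recombinant B. subtilis DNA pol III was assayed on activated calf thymus DNA. Apparent Ki was determined with a truncated assay lacking the competitor dGTP. Values are the average of three independent experiments.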

| SMILES | MIC [1] [µM] | Ki [2] [nM] | Ki [3] [nM] |
| --- | --- | --- | --- |
| CCc1cc(Nc2cc(=O)n(CC)c(=O)[nH]2)ccc1C | 1.5 (≈ 0.41 µg/mL) | 120 | – |
| CCc1cc(Nc2cc(O)nc(O)n2)ccc1C | 30 (≈ 7.36 µg/mL) | – | 1000 |
| CCc1cc(Nc2cc(=O)n(CCCOC)c(=O)[nH]2)ccc1C | 1.5 (≈ 0.476 µg/mL) | – | 1000 |
| Cn1c(=O)cc(Nc2ccc3c(c2)CCC3)[nH]c1=O | 5 (≈ 1.29 µg/mL) | – | 1340 |
| CCc1cc(Nc2cc(=O)n(CCOC)c(=O)[nH]2)ccc1C | 3 (≈ 0.91 µg/mL) | – | 580 |
| CCCn1c(=O)cc(Nc2ccc3c(c2)CCC3)[nH]c1=O | 11 (≈ 3.14 µg/mL) | 310 | – |
| C=CCn1c(=O)cc(Nc2ccc3c(c2)CCC3)[nH]c1=O | 3 (≈ 0.85 µg/mL) | – | 380 |
| CCn1c(=O)cc(Nc2ccc3c(c2)CCC3)[nH]c1=O | 3 (≈ 0.814 µg/mL) | – | 310 |
| CCCCn1c(=O)cc(Nc2ccc3c(c2)CCC3)[nH]c1=O | 3 (≈ 0.898 µg/mL) | 90 | – |
| CCc1cc(Nc2cc(=O)n(CCCO)c(=O)[nH]2)ccc1C | 3 (≈ 0.91 µg/mL) | – | 730 |
| CCc1cc(Nc2cc(=O)n(CCO)c(=O)[nH]2)ccc1C | 3 (≈ 0.868 µg/mL) | – | 590 |
| Oc1cc(Nc2ccc3c(c2)CCC3)nc(O)n1 | 30 (≈ 7.3 µg/mL) | – | 1200 |
| C=CCn1c(=O)cc(Nc2ccc(C)c(CC)c2)[nH]c1=O | 1.5 (≈ 0.428 µg/mL) | – | 210 |
| CCCCCCn1c(=O)cc(Nc2ccc3c(c2)CCC3)[nH]c1=O | > 100 | – | 240 |
